Measurements reported in ChEMBL document CHEMBL2169842, “Structure-activity relationship in the antitumor activity of 6-, 8- or 6,8-substituted 3-benzylamino-β-carboline derivatives” (Bioorg Med Chem Lett, 2012).
pIC50: −log10 of the molar value. Activity calls are given as the source filed them. No cut-off for these calls is given here.

Experiments:
[1] = Cytotoxicity against mouse Sarcoma 180 cells after 24 to 72 hrs by MTT assay; assay type: functional, cell-based
Summary of the method: (§1)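 MTT assay. IC50 taken as the drug concentration giving 50% inhibition of cell growth. Values are mean ± S.D. of four independent experiments, each run in triplicate.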

[2] = test system: HEK-293T; test: Cytotoxicity against human 293T cells after 24 to 72 hrs by MTT assay; assay type: cell-based; summary of the method: as §1
[3] = Cytotoxicity against human HeLaS3 cells after 24 to 72 hrs by MTT assay; assay type: functional, cell-based; details: HeLa S3; summary of the method: as §1
[4] = Cell cycle arrest in human HeLaS3 cells assessed as accumulation at G2/M phase after 48 hrs using propidium iodide staining by flow cytometry (reference value: 16.21%); assay type: functional, cell-based; details: HeLa S3
Summary of the method: (§2)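 HeLa S-3 cells incubated without (control) or with compound for 9, 24 or 48 h, then fixed and stained with propidium iodide. DNA content read by flow cytometry. Populations given as percent in sub-G1, G1, S and G2/M phases.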

[5] = Cell cycle arrest in human HeLaS3 cells assessed as accumulation at G2/M phase after 24 hrs using propidium iodide staining by flow cytometry (reference value: 16.21%); assay type: functional, cell-based; details: HeLa S3; summary of the method: as §2
[6] = Cell cycle arrest in human HeLaS3 cells assessed as accumulation at G2/M phase after 9 hrs using propidium iodide staining by flow cytometry (reference value: 16.21%); assay type: functional, cell-based; details: HeLa S3; summary of the method: as §2
[7] = Cell cycle arrest in human HeLaS3 cells assessed as accumulation at S phase after 48 hrs using propidium iodide staining by flow cytometry (reference value: 6.36%); assay type: functional, cell-based; details: HeLa S3
[8] = Cell cycle arrest in human HeLaS3 cells assessed as accumulation at S phase after 24 hrs using propidium iodide staining by flow cytometry (reference value: 6.36%); assay type: functional, cell-based; details: HeLa S3
[9] = Cell cycle arrest in human HeLaS3 cells assessed as accumulation at S phase after 9 hrs using propidium iodide staining by flow cytometry (reference value: 6.36%); assay type: functional, cell-based; details: HeLa S3
[10] = Cell cycle arrest in human HeLaS3 cells assessed as accumulation at G1 phase after 48 hrs using propidium iodide staining by flow cytometry (reference value: 75.29%); assay type: functional, cell-based; details: HeLa S3; summary of the method: as §2
[11] = Cell cycle arrest in human HeLaS3 cells assessed as accumulation at G1 phase after 24 hrs using propidium iodide staining by flow cytometry (reference value: 75.29%); assay type: functional, cell-based; details: HeLa S3; summary of the method: as §2
[12] = Cell cycle arrest in human HeLaS3 cells assessed as accumulation at G1 phase after 9 hrs using propidium iodide staining by flow cytometry (reference value: 75.29%); assay type: functional, cell-based; details: HeLa S3; summary of the method: as §2
[13] = Cell cycle arrest in human HeLaS3 cells assessed as accumulation at sub-G1 phase after 48 hrs using propidium iodide staining by flow cytometry (reference value: 2.41%); assay type: functional, cell-based; details: HeLa S3; summary of the method: as §2
[14] = Cell cycle arrest in human HeLaS3 cells assessed as accumulation at sub-G1 phase after 24 hrs using propidium iodide staining by flow cytometry (reference value: 2.41%); assay type: functional, cell-based; details: HeLa S3; summary of the method: as §2
[15] = Cell cycle arrest in human HeLaS3 cells assessed as accumulation at sub-G1 phase after 9 hrs using propidium iodide staining by flow cytometry (reference value: 2.41%); assay type: functional, cell-based; details: HeLa S3; summary of the method: as §2
[16] = test system: HeLa S3; test: Induction of apoptosis in human HeLaS3 cells assessed as DNA fragmentation after 48 hrs agarose-gel electrophoresis; assay type: functional, cell-based
Summary of the method: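 HeLa S-3 cells treated with compound for 48 h. Genomic DNA extracted and run on a 2% agarose gel beside a 100 bp ladder marker to detect DNA fragmentation.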

[17] = test system: HeLa S3; test: Induction of apoptosis in human HeLaS3 cells assessed as formation of chromatin condensation and fragmented nuclei after 48 hrs by Hoechst 33342 staining; assay type: functional, cell-based
Summary of the method: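 HeLa S-3 cells treated with compound for 48 h, then stained with Hoechst 33342. Nuclear chromatin examined by fluorescence microscopy for condensation and fragmented nuclei, with untreated cells as comparison.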

Structure (SMILES)	pIC50 [1]	pIC50 [2]	pIC50 [3]	other results
CCCC(=O)Nc1cc(Cl)cc2c1[nH]c1cnc(NCc3ccccc3)cc12	5.87	5.64	5.59	–
CCNc1cc(Cl)cc2c1[nH]c1cnc(NCc3ccccc3)cc12	6.62	6.44	6.57	–
CCCCC(=O)Nc1cccc2c1[nH]c1cnc(N)cc12	4.42	–	4.25	–
Nc1cc2c(cn1)[nH]c1c(NC(=O)c3ccccc3)cc(Cl)cc12	4.91	–	4.58	–
CS(=O)(=O)Nc1ccc2[nH]c3cnc(NCc4ccccc4)cc3c2c1	–	–	4.72	–
CCC(=O)Nc1cc(Cl)cc2c1[nH]c1cnc(NCc3ccccc3)cc12	5.27	5.24	5.00	–
CNc1cccc2c1[nH]c1cnc(N)cc12	–	–	4.92	–
O=[N+]([O-])c1ccc2[nH]c3cnc(NCc4ccccc4)cc3c2c1	–	–	4.55	–
Clc1cc(NCc2cccs2)c2[nH]c3cnc(NCc4ccccc4)cc3c2c1	5.77	5.40	5.38	–
CC(C)Nc1cc(Cl)cc2c1[nH]c1cnc(NCc3ccccc3)cc12	–	6.15	5.96	–
Nc1cc(Cl)cc2c1[nH]c1cnc(NCc3ccccc3)cc12	5.49	5.01	5.22	–
c1ccc(Oc2cccc(CNc3cc4c(cn3)[nH]c3ccccc34)c2)cc1	7.52	–	7.13	–
Clc1cc(NCc2ccncc2)c2[nH]c3cnc(NCc4ccccc4)cc3c2c1	6.00	5.85	5.85	–
O=C(Nc1cccc2c1[nH]c1cnc(NCc3ccccc3)cc12)c1ccccc1	–	–	6.85	Activity [4]: 63.4%; Activity [5]: 71.1%; Activity [6]: 65.6%; Activity [7]: 9.05%; Activity [8]: 10.2%; Activity [9]: 9.4%; Activity [10]: 9.36%; Activity [11]: 12.8%; Activity [12]: 21.1%; Activity [13]: 18.2%; Activity [14]: 5.87%; Activity [15]: 3.89%; Activity [16]: Active; Activity [17]: Active
CCS(=O)(=O)Nc1ccc2[nH]c3cnc(NCc4ccccc4)cc3c2c1	–	–	5.47	–
CCCNc1cc(Cl)cc2c1[nH]c1cnc(NCc3ccccc3)cc12	5.87	5.70	5.54	–
CS(=O)(=O)Nc1cc(Cl)cc2c1[nH]c1cnc(NCc3ccccc3)cc12	–	–	5.10	–
Nc1cc2c(cn1)[nH]c1ccccc12	4.39	–	4.18	–
Clc1cc(Cl)c2[nH]c3cnccc3c2c1	–	–	6.70	–
c1ccc(CNc2cc3c(cn2)[nH]c2ccc(NCc4ccco4)cc23)cc1	–	–	4.82	–
O=C(Nc1cc(Cl)cc2c1[nH]c1cnc(NCc3ccccc3)cc12)C(F)(F)C(F)(F)C(F)(F)F	5.28	–	5.15	–
Nc1cc2c(cn1)[nH]c1ccc(Cl)cc12	4.54	–	4.15	–
Clc1cc(NCc2ccco2)c2[nH]c3cnc(NCc4ccccc4)cc3c2c1	–	5.51	5.42	–
Clc1cc(NCc2cccnc2)c2[nH]c3cnc(NCc4ccccc4)cc3c2c1	6.12	6.00	5.92	–
O=C(Nc1cc(Cl)cc2c1[nH]c1cnc(NCc3ccccc3)cc12)C(F)(F)F	5.29	–	5.20	–
